# Measurements published in article PMC10947786 (ACS synthetic biology, 2024).
# What was measured:
# [1] = Solubility in water; type: physicochemical; conditions: purified peptide
# [2] = Hydrogen-deuterium exchange MS; type: physicochemical; conditions: 3:7 D2O:acetonitrile, MALDI-TOF MS (Figure S13); for Hydrogen-deuterium exchange, deuteration within 1 min: 1 min timescale
# Outline: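 Purified peptide was dried under vacuum and redissolved in 3:7 D2O:acetonitrile. At set time points over 24 h, aliquots were quenched by spotting onto the MALDI target with saturated sinapinic acid in 3:7 D2O:acetonitrile + 0.1% formic acid (pH = 2). Deuterium uptake was read by MALDI-TOF MS.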
Substance,solubility in water [1] [mg/mL],"Hydrogen-deuterium exchange, deuteration within 1 min [2]","Hydrogen-deuterium exchange, deuteration within 24 h [2]"
mycetolassin-18,> 20,only a fraction of the exchangeable protons were deuterated,not fully deuterated
mycetolassin-15,> 20,only a fraction of the exchangeable protons were deuterated,not fully deuterated
